This is an account of results in ChEMBL document CHEMBL4219143, “Synthesis, structure-activity relationships and preliminary mechanism study of N-benzylideneaniline derivatives as potential TLR2 inhibitors” (Bioorg Med Chem, 2018).

Each structure is given as a SMILES string. Calls of active or inactive are those of the source. The calls are words filed in the database; no cut-off is given here. Where only a bound is given, the exact number is not on record here.

In series [1] the target is Toll-like receptor 2 (Homo sapiens) (UniProt O60603). Briefly: Antagonist activity at human TLR2 expressed in HEK-blue cells assessed as inhibition of Pam3CSK4-induced NF-kappaB activation-mediated SEAP production at 25 uM after 24 hrs by Quanti-blue-based assay. The series is classed as cell-based. The procedure, abridged:
(§1)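 HEK-Blue hTLR2 cells in DMEM with 10% serum and antibiotics, plated at 4 × 10⁴ cells per well for 24 h. Medium then replaced with compound plus agonist for 24 h at 37 °C. Agonists (final): Pam₃CSK₄ 10 ng/ml (TLR1/2), Pam₂CSK₄ 10 ng/ml (TLR2/6), Poly I:C 10 µg/ml (TLR3). Supernatant mixed 1:1 with Quanti-Blue; SEAP read at OD 620 nm after 15–30 min.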

Series [2] shares this target. The experiment in a line: Antagonist activity at human TLR2 expressed in HEK-blue cells assessed as inhibition of Pam3CSK4-induced NF-kappaB activation-mediated SEAP production at 50 uM after 24 hrs by Quanti-blue-based assay. It counts as cell-based. The essentials:
as §1

Series [3] can be described thus: Cytotoxicity against HEK-Blue cells up to 100 uM after 24 hrs by MTT assay. It counts as cell-based. The following applies: human. The procedure, abridged:
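HEK-TLR2 cells in DMEM with 10% FBS, plated at 4 × 10⁴ cells per well for 24 h. Compound plus Pam₃CSK₄ (final 10 ng/ml) added, then incubated 24 h. MTT (5 mg/ml in PBS) added for 3 h at 37 °C. Formazan dissolved in DMSO; absorbance read at 490 nm.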
For orientation: Formazan colour is commonly taken as a measure of viable cells.

For series [4], the target named is Toll-like receptor 1/2 (Homo sapiens) (UniProt O60603+Q15399). The experiment in a line: Antagonist activity at human TLR1/2 expressed in HEK-blue cells assessed as inhibition of Pam3CSK4-induced NF-kappaB activation-mediated SEAP production at 25 uM after 24 hrs by Quanti-blue-based assay. The series is classed as cell-based. The essentials: as §1
The target of the next series is TLR2/TLR6 (Homo sapiens) (UniProt O60603+Q9Y2C9). Briefly: Antagonist activity at human TLR2/6 expressed in HEK-blue cells assessed as inhibition of Pam2CSK4-induced NF-kappaB activation-mediated SEAP production at 25 uM after 24 hrs by Quanti-blue-based assay. It counts as cell-based. The procedure, abridged:
as §1

Series [5] has as its target Toll-like receptor 3 (Homo sapiens) (UniProt O15455). The experiment in a line: Antagonist activity at human TLR3 expressed in HEK-Blue assessed as inhibition of poly 1:C-induced NF-kappaB activation-mediated SEAP production at 25 uM after 24 hrs by Quanti-blue-based assay. The essentials: as §1
For series [6], the target named is Toll-like receptor 2 (Mus musculus) (UniProt Q9QUN7). The experiment in a line: Antagonist activity at TLR2 in mouse Raw 264.7 cells assessed as decrease in Pam3CSK4-induced iNOS levels at 40 uM after 24 hrs relative to positive control. It counts as cell-based. The essentials:
(§2)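 Raw 264.7 cells in RPMI 1640 with 10% serum and antibiotics, plated at 8 × 10⁴ cells per well for 24 h. Compound and TLR agonist (Pam₃CSK₄ for TLR1/2, Pam₂CSK₄ for TLR2/6) added, then incubated 24 h. Nitric oxide in supernatant detected with DAN (0.05 mg/ml in 0.62 M HCl), 15 min in the dark.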

The target in series [7] is Toll-like receptor 2 (Homo sapiens) (UniProt O60603). The experiment in a line: Antagonist activity at human TLR2 expressed in HEK-Blue cells assessed as inhibition of Pam3CSK4-induced TLR2 upregulation at 10 uM by Western blot analysis. The series is classed as cell-based. The procedure, abridged: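 HEK-Blue hTLR2 cells treated with compound and Pam₃CSK₄ at 400 ng/ml. Lysed in RIPA buffer with 1% PMSF; proteins run on SDS-PAGE and transferred to PVDF. Membranes blocked with 5% milk in TBST. Probed overnight at 4 °C with anti-TLR2 (1:250) and anti-GAPDH (1:2000), then HRP secondary (1:2500) 1 h at RT. Detected by ECL.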
Background: Immunoblotting shows a protein as a band on a membrane.

The target in the next series is TLR2/TLR6 (Mus musculus) (UniProt Q9QUN7+Q9EPW9). The experiment in a line: Antagonist activity at TLR2/TLR6 in mouse Raw 264.7 cells assessed as decrease in Pam2CSK4-induced iNOS levels at 40 uM after 24 hrs relative to positive control. The series is classed as cell-based. The essentials:
as §2

Series [8] addresses Toll-like receptor 2 (Homo sapiens) (UniProt O60603). The experiment in a line: Antagonist activity at TLR2 in human PBMC assessed as inhibition of Pam3CSK4-induced TNFalpha signalling after 24 hrs by ELISA. It counts as cell-based. The essentials: (§3)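 Human PBMC seeded at 2.5 × 10⁵ cells per well in RPMI 1640 with 10% FBS and 1% penicillin/streptomycin. Cells treated with compound plus Pam₃CSK₄ 10 ng/ml for 24 h at 37 °C, 5% CO₂. Supernatants stored frozen at −80 °C. TNF-α measured by sandwich ELISA against recombinant human standards, each sample in triplicate.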
Background: In an ELISA, binding on a coated surface is turned into a signal by an enzyme label.

Series [9] shares this target. Briefly: Antagonist activity at TLR2 in human PBMC assessed as inhibition of Pam3CSK4-induced TNFalpha signalling at 10 uM after 24 hrs by ELISA relative to control. It counts as cell-based. The essentials: as §3

Toll-like receptor 2 (Homo sapiens), sequence (O60603 whole entry): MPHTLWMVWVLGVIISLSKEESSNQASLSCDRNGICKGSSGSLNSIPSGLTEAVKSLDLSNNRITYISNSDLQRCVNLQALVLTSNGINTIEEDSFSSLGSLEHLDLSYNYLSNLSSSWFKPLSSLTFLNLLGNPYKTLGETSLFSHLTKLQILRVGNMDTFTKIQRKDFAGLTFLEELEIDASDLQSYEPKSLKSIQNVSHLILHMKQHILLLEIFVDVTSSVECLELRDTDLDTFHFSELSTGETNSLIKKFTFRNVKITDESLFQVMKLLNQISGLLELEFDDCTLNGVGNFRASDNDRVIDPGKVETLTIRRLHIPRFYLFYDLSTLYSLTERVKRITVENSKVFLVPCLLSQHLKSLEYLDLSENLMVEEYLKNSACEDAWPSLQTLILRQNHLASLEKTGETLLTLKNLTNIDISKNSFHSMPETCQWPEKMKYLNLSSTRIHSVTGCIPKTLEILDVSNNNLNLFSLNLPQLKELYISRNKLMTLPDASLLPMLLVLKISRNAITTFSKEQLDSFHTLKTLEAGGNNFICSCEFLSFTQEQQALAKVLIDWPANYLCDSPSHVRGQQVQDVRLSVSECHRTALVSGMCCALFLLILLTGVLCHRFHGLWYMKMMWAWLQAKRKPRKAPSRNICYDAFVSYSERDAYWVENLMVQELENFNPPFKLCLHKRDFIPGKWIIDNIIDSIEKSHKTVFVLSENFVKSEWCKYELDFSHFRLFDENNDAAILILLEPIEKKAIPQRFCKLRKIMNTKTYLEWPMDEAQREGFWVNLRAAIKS
Toll-like receptor 3 (Homo sapiens), sequence (O15455 whole entry): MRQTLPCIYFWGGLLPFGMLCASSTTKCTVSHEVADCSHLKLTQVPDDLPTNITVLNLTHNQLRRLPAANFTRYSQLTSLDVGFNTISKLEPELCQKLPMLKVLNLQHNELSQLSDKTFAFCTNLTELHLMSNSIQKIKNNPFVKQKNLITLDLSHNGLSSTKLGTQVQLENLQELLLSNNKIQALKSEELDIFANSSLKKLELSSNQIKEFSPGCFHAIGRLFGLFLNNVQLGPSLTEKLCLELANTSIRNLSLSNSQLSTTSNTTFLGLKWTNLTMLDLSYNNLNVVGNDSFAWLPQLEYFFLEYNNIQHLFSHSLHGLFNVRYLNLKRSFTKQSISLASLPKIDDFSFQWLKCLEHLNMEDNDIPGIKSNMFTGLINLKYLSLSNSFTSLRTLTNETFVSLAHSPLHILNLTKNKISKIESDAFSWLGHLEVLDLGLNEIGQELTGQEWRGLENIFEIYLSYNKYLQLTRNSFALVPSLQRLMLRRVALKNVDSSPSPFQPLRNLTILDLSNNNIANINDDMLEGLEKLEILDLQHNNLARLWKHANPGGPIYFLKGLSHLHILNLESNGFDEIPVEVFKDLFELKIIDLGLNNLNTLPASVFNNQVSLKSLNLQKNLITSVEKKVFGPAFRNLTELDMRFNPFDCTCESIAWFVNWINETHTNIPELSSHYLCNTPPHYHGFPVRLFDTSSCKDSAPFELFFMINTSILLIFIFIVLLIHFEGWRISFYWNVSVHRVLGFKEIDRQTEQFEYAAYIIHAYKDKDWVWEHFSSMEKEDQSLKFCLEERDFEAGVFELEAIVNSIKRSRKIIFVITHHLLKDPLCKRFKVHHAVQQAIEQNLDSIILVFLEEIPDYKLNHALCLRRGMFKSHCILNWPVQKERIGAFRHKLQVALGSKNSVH
Toll-like receptor 2 (Mus musculus), sequence (Q9QUN7 whole entry): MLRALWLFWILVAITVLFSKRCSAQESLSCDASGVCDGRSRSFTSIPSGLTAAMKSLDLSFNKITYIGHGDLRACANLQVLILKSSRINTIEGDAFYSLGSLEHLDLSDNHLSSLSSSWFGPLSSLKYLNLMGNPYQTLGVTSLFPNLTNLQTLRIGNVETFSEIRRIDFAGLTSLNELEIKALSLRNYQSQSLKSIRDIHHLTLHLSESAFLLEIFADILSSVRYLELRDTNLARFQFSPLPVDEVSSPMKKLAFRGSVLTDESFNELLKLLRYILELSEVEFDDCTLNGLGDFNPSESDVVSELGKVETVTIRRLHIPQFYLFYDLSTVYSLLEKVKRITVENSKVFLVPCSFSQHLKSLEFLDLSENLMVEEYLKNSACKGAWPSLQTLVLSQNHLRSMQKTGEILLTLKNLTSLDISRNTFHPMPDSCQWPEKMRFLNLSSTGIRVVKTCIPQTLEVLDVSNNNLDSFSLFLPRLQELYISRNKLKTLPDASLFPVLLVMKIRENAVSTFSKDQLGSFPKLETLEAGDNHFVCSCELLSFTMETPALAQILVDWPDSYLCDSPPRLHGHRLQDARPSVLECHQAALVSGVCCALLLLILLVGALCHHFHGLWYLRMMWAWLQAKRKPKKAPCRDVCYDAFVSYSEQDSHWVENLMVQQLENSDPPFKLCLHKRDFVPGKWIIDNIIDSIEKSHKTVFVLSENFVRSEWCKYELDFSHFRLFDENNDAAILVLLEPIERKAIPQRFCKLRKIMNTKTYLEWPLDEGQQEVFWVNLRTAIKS

A word on the inhibition: it is the change of the read-out against control, counted positive when it falls. On to `COc1cccc(/C=N/c2ccccc2C(=O)c2ccc(Cl)cc2)c1O`, for which the inhibition in series [1] was 66.8%; in series [2], 95.1%; in series [6] it was over 70%; in [7] it was 50%; on TLR2/TLR6 (Mus musculus) it was over 70%; in [8] it was “Dose-dependent effect”. The inhibition in series [9] turned out to be 90%. In addition, the Activity result in series [3] is given as “Non-Toxic”. In addition, the inhibition result (in [4]; on TLR2/TLR6 (Homo sapiens)) was “Active” throughout. For the same molecule, in series [5], the inhibition entry is “inactive”.
